This is an account of results in ChEMBL document CHEMBL1141202, “Novel CCR1 antagonists with oral activity in the mouse collagen induced arthritis” (Bioorg Med Chem Lett, 2005).

The half-life is the time in which the quantity being followed falls by half. A high value points to slow loss. The bioavailability is the share of a dose that reaches the circulation, judged against a reference dose that is usually intravenous. A high value points to much systemic uptake. Usually Cmax stands for the maximum level reached in the sampled fluid or tissue. Usually AUC stands for the area under the concentration-time curve, a measure of exposure. Low values mean low exposure, high ones high exposure. Broadly, the IC50 is the midpoint of a concentration-inhibition curve.

Each structure is given as a SMILES string.

Series [1] can be described thus: Half life in rat. Format: ADME, organism-based. To be noted: in vivo.
The nature of series [2]: Oral bioavailability in rat. The class given is ADME, organism-based. To be noted: in vivo.
The species entered for series [3] is Rattus norvegicus. Put plainly: Maximum concentration in rat. Format: ADME, organism-based. To be noted: in vivo.
Series [4] is described as follows: AUC in rat. The class given is ADME, organism-based. The note with it: plasma.
Series [5] addresses T1, C-C chemokine receptor type 1 (Homo sapiens, UniProt P32246).
T1 sequence (P32246 whole entry): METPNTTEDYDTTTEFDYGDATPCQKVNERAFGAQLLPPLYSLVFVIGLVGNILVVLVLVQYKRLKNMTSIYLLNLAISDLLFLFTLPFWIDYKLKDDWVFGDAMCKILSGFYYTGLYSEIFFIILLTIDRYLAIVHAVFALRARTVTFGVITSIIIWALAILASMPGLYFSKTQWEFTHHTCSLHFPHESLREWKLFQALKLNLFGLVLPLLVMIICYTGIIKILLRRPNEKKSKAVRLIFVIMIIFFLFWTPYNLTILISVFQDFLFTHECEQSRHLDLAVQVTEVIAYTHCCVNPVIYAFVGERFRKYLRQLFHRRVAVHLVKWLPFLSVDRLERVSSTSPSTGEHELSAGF
Put plainly: Antagonistic activity at human CCR1 in CHO-K1 cells. Format: functional, cell-based. The method in brief: (§1)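 CHO-K1 cells stably transfected with human, mouse or rat CCR1; membranes used in a scintillation proximity assay with radiolabelled MIP-1α as ligand.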

For series [6], the target named is Alpha-2C adrenergic receptor (Homo sapiens, UniProt P18825). Put plainly: Inhibition of human adrenergic alpha-2C receptor.
For series [7], the target named is Muscarinic acetylcholine receptor M3 (Homo sapiens, UniProt P20309). Put plainly: Inhibition of human muscarinic receptor M3.
Series [8] deals with Serotonin 3 (5-HT3) receptor. Description: Inhibition of human 5HT3 receptor. Format: protein-complex assay.
The target of series [9] is Muscarinic acetylcholine receptor M5 (Homo sapiens, UniProt P08912). Description: Inhibition of human muscarinic receptor M5.
The target of series [10] is Muscarinic acetylcholine receptor M4 (Homo sapiens, UniProt P08173). Put plainly: Inhibition of human muscarinic receptor M4.
The target in series [11] is 5-hydroxytryptamine receptor 6 (Homo sapiens, UniProt P50406). Put plainly: Inhibition of human 5HT6 receptor.
The target of series [12] is D(4) dopamine receptor (Homo sapiens, UniProt P21917). Description: Inhibition of human dopamine receptor D4.4.
The target of series [13] is Alpha-2A adrenergic receptor (Homo sapiens, UniProt P08913). Put plainly: Inhibition of human adrenergic alpha-2A receptor.
Series [14] deals with Kappa-type opioid receptor (Homo sapiens, UniProt P41145). Put plainly: Inhibition of human kappa opioid receptor.
Series [15] deals with Beta-1 adrenergic receptor (Homo sapiens, UniProt P08588). Put plainly: Inhibition of human adrenergic beta-1 receptor.
Series [16] has as its target C-C chemokine receptor type 3 (Homo sapiens, UniProt P51677). Description: Inhibition of human CCR3.
For series [17], the target named is C-C chemokine receptor type 6 (Homo sapiens, UniProt P51684). Description: Inhibition of human CCR6.
Series [18] addresses D(1A) dopamine receptor (Homo sapiens, UniProt P21728). Put plainly: Inhibition of human dopamine receptor D1.
Series [19] deals with C-C chemokine receptor type 2 (Homo sapiens, UniProt P41597). Description: Inhibition of human CCR2b.
In series [20] the target is 5-hydroxytryptamine receptor 1A (Homo sapiens, UniProt P08908). Description: Inhibition of human 5HT1A receptor.
For series [21], the target named is Adrenergic receptor alpha-1 (Homo sapiens, UniProt P35348+P25100+P35368). Description: Inhibition of human adrenergic alpha-1 receptor. Format: protein assay.
The target in series [22] is 5-hydroxytryptamine receptor 2B (Homo sapiens, UniProt P41595). Put plainly: Inhibition of human 5HT2B receptor.
Series [23] concerns the target 5-hydroxytryptamine receptor 2A (Homo sapiens, UniProt P28223). Put plainly: Inhibition of human 5HT2A receptor.
Series [24] deals with 5-hydroxytryptamine receptor 1B (Homo sapiens, UniProt P28222). Put plainly: Inhibition of human 5HT1B receptor.
For series [25], the target named is Delta-type opioid receptor (Homo sapiens, UniProt P41143). Put plainly: Inhibition of human delta opioid receptor.
Series [26] deals with Mu-type opioid receptor (Homo sapiens, UniProt P35372). Description: Inhibition of human mu opioid receptor.
Series [27] concerns the target D(3) dopamine receptor (Homo sapiens, UniProt P35462). Put plainly: Inhibition of human dopamine receptor D3.
Series [28] concerns the target D(2) dopamine receptor (Homo sapiens, UniProt P14416). Put plainly: Inhibition of human dopamine receptor D2.
Series [29] concerns the target Muscarinic acetylcholine receptor M2 (Homo sapiens, UniProt P08172). Put plainly: Inhibition of human muscarinic receptor M2.
Series [30] deals with Alpha-2B adrenergic receptor (Homo sapiens, UniProt P18089). Description: Inhibition of human adrenergic alpha-2B receptor.
In series [31] the target is 5-hydroxytryptamine receptor 2C (Homo sapiens, UniProt P28335). Description: Inhibition of human 5HT2C receptor.
Series [32] addresses C-C chemokine receptor type 5 (Mus musculus, UniProt P51682). Put plainly: Inhibition of mouse CCR5.
Series [33] deals with Muscarinic acetylcholine receptor M1 (Homo sapiens, UniProt P11229). Description: Inhibition of human muscarinic receptor M1.
For series [34], the target named is Beta-2 adrenergic receptor (Homo sapiens, UniProt P07550). Description: Inhibition of human adrenergic beta-2 receptor.
For series [35], the target named is 5-hydroxytryptamine receptor 7 (Homo sapiens, UniProt P34969). Put plainly: Inhibition of human 5HT7 receptor.
Series [36] has as its target T1, C-C chemokine receptor type 1. Description: Antagonistic activity at human CCR1 by inhibition of MIP-1alpha induced calcium mobilization in THP1 cells. Format: functional, cell-based, THP-1. In outline:
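THP-1 cells with native CCR1 expression; preincubated with antagonist 30 min at RT, then stimulated with 3 nM MIP-1α; calcium response read as fluo-4 fluorescence.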
In general terms: A change in cytosolic calcium serves as a functional read-out for many receptors and channels.

Series [37] deals with T2, C-C chemokine receptor type 1 (Mus musculus, UniProt P51675).
T2 sequence (P51675 whole entry): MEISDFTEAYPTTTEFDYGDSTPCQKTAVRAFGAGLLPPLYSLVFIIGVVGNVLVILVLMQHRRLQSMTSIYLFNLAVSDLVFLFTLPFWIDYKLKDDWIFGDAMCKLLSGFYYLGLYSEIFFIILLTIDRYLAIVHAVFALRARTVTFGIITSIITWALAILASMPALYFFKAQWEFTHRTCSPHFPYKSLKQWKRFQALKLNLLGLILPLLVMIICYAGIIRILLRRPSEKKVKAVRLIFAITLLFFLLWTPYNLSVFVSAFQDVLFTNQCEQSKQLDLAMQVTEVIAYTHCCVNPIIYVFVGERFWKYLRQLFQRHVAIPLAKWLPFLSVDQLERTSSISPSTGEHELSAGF
Description: Antagonistic activity at mouse CCR1 in CHO-K1 cells. Format: functional, cell-based. The method in brief: as §1

Chain of Delta-type opioid receptor (P41143 whole entry): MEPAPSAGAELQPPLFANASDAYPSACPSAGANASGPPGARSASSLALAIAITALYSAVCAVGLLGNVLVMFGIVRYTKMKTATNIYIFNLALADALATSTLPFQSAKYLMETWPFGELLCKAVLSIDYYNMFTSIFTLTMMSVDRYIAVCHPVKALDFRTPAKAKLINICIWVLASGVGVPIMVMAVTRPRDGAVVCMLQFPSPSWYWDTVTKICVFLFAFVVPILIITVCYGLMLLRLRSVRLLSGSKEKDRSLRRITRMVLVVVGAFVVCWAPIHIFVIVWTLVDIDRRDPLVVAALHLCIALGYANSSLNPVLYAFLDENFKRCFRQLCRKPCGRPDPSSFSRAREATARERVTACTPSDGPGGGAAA
Chain of 5-hydroxytryptamine receptor 2A (P28223 whole entry): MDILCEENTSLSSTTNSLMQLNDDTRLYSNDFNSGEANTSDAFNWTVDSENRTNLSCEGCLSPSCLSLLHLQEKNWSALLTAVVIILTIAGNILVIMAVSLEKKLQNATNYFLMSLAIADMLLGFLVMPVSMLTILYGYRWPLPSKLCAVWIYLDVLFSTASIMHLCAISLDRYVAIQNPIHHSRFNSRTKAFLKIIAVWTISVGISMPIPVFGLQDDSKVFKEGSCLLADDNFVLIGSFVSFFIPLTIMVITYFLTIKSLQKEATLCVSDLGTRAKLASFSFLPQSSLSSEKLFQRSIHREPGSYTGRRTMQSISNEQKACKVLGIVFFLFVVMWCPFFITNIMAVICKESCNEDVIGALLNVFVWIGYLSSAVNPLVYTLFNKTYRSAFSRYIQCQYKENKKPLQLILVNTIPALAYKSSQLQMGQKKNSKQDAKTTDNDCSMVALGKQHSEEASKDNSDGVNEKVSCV
Chain of Alpha-2B adrenergic receptor (P18089 whole entry): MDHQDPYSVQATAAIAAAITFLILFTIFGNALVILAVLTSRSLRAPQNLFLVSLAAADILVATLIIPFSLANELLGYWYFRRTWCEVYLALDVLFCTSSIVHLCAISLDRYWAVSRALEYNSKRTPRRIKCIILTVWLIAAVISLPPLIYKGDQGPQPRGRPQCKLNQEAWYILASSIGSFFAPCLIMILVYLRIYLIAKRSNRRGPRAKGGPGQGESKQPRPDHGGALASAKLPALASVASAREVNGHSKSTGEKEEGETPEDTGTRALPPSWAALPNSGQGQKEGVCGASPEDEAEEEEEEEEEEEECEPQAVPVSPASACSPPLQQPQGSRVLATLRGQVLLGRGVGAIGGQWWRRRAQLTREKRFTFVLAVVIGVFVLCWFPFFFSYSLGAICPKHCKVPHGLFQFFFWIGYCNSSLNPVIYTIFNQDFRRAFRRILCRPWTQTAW
Chain of Kappa-type opioid receptor (P41145 whole entry): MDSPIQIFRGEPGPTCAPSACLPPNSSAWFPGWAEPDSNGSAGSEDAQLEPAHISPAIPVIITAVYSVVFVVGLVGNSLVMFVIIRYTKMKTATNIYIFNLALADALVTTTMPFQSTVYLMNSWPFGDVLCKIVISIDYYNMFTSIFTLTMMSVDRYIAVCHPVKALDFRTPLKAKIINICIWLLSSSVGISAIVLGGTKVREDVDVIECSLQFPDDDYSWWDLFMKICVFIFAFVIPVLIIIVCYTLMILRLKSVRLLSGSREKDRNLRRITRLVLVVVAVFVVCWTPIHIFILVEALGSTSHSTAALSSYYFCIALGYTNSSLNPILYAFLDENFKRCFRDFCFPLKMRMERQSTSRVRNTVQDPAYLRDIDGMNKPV
Chain of Beta-1 adrenergic receptor (P08588 whole entry): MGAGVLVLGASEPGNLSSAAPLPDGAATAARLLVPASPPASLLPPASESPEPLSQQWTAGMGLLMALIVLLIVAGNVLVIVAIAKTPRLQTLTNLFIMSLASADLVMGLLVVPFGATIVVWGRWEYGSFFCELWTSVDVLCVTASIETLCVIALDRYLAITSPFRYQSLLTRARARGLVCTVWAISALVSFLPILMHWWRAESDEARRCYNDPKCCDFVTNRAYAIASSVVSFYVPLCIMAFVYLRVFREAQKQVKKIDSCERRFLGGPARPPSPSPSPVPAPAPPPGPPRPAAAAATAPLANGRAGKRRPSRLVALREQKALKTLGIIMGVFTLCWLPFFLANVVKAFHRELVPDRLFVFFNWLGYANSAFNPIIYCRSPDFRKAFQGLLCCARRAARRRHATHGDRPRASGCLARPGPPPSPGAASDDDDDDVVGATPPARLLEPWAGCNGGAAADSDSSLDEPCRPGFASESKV
Chain of C-C chemokine receptor type 6 (P51684 whole entry): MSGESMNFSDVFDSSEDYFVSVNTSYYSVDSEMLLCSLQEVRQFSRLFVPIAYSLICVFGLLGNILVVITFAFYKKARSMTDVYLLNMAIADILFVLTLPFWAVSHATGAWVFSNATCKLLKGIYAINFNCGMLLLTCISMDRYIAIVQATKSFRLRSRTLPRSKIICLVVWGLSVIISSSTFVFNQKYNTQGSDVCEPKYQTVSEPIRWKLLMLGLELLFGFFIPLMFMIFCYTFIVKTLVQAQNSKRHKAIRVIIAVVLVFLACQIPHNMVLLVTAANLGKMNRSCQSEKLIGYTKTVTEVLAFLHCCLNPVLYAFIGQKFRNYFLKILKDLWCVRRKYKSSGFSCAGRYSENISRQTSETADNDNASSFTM
Chain of D(1A) dopamine receptor (P21728 whole entry): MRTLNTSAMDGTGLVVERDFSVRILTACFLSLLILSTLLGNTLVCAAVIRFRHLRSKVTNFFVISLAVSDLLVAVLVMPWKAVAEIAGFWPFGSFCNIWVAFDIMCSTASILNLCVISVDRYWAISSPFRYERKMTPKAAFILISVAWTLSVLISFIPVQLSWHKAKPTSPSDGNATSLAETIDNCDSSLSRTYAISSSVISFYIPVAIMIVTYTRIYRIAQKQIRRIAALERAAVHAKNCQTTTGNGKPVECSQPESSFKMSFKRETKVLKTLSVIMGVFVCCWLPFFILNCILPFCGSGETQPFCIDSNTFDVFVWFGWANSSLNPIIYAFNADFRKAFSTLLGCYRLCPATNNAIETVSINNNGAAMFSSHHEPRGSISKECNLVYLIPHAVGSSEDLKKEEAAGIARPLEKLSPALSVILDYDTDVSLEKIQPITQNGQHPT
Chain of Mu-type opioid receptor (P35372 whole entry): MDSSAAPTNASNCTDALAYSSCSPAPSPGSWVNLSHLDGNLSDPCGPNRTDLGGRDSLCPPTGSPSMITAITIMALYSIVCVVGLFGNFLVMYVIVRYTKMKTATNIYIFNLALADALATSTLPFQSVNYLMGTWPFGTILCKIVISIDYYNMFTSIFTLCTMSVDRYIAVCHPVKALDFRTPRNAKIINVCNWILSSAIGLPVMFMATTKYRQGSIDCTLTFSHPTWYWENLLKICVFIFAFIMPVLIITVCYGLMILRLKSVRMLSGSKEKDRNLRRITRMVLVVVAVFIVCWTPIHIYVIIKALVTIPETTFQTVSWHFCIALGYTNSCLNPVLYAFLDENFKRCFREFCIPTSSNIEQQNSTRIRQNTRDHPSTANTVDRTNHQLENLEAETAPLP
Chain of Muscarinic acetylcholine receptor M1 (P11229 whole entry): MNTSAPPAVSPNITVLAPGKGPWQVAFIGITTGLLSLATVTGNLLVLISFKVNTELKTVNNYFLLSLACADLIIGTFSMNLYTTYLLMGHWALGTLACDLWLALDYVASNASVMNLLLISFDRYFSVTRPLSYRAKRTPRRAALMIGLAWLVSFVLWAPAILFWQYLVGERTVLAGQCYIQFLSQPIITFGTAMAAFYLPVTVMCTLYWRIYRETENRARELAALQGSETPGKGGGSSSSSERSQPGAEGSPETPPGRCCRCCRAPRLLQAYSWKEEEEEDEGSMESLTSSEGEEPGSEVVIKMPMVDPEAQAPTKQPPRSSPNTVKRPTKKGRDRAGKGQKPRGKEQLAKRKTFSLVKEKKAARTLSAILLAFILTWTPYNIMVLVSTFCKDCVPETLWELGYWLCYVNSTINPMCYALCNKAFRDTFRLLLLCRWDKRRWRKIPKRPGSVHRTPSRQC
Chain of D(3) dopamine receptor (P35462 whole entry): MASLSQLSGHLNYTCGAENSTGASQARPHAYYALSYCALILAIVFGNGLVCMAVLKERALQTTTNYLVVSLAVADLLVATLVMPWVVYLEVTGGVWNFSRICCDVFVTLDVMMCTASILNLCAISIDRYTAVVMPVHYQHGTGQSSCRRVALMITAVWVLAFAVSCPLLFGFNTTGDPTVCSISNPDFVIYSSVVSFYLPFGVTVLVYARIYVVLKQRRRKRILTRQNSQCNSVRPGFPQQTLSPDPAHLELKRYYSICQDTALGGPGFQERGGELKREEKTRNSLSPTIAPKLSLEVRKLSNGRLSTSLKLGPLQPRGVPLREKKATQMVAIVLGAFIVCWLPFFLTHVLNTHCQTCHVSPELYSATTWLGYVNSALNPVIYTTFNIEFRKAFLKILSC
Chain of Muscarinic acetylcholine receptor M3 (P20309 whole entry): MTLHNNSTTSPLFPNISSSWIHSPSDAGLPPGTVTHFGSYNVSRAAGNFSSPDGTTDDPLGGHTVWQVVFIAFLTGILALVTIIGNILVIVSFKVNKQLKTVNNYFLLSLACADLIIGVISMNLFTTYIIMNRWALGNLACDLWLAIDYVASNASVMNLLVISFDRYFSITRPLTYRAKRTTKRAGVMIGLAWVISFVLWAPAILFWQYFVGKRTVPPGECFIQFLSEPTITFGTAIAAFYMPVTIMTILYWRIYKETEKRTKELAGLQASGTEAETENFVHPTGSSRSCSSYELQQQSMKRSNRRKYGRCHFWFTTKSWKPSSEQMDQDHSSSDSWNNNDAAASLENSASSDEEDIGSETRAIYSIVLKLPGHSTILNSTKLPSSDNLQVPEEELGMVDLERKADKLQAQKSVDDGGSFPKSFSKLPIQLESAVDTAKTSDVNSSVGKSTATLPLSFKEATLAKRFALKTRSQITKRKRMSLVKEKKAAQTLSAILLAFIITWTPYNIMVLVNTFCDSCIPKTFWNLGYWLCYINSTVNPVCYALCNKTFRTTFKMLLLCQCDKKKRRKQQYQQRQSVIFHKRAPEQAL

For `C[C@@H]1CN(Cc2ccc(F)cc2)CCN1C(=O)/C=C/c1ccc(Cl)cc1NC(N)=O`, the half-life in series [1] was 11 h. In addition, the bioavailability in series [2] worked out at 90%. The molecule further showed a Cmax in [3] of 934 nM. In addition, in series [4], the AUC turned out to be 487 ng·h/mL.
In [5], `CC(=O)Nc1cc(Cl)ccc1/C=C/C(=O)N1C[C@H]2C[C@@H]1CN2Cc1ccc(F)cc1` yielded an IC50 of 1700 nM.
With `CC(=O)Nc1cc(Cl)ccc1/C=C/C(=O)N1CCN(Cc2ccc(F)cc2)C[C@H]1C`, the IC50 in [6], in series [7], in [8], in series [9], in series [10] and in series [11] was more than 1000 nM each time. For the same molecule, the 50% inhibitory concentration (IC50) in [12] is more than 1000 nM; in series [13] it was more than 1000 nM; in [14], more than 1000 nM; in series [15], more than 1000 nM; in series [16], more than 10000 nM; in [17], more than 100000 nM. Also, the IC50 is more than 1000 nM in series [18]; more than 10000 nM in series [19]; more than 1000 nM in [20]; more than 1000 nM in series [21]; more than 1000 nM in [22]; more than 1000 nM in series [23]. Moreover, the IC50 in series [24], in [25], in series [26], in series [27], in series [28] and in series [29] was more than 1000 nM in each case. In addition, the IC50 in series [30] is more than 1000 nM; in series [31] it was more than 1000 nM; in [32], more than 10000 nM; in series [33] it was more than 1000 nM; in series [34] it was more than 1000 nM; in [35] it was more than 1000 nM. In series [1], this molecule showed a half-life of 16.5 h. The same molecule had a bioavailability in [2] of 95%. The peak level in series [3] (Cmax) was 850 nM. In [4], this molecule returned an AUC of 784 ng·h/mL.
As to `CC(=O)Nc1cc2ncccc2cc1/C=C/C(=O)N1CCN(Cc2ccc(F)cc2)C[C@H]1C`, the IC50 in [36] turned out to be 20 nM; in series [37] it was 1000 nM; in [5] it was 30 nM.
`CN(C)CC(=O)Nc1cc(Cl)ccc1/C=C/C(=O)N1C2CCC1CN(Cc1ccc(F)cc1)C2`: the values for the IC50 in series [36], in series [37] and in series [5] were 9 nM, 40 nM and 30 nM, respectively. The half-life in series [1] was 2.92 h. Also, in [2], the bioavailability is 77%. For the same molecule, the concentration in [3] peaked (Cmax) at 407 nM. Also, the exposure (AUC) in series [4] is 1070 ng·h/mL.
The molecule `COc1cc(/C=C/C(=O)N2CCN(Cc3ccc(F)cc3)C[C@H]2C)c(NC(C)=O)cc1Cl` gave a half-life in [1] of 4.1 h. The same molecule returned a bioavailability in series [2] of 100%. The molecule also yielded a maximum concentration (Cmax) in series [3] of 396 nM. This molecule also registered an AUC in series [4] of 750 ng·h/mL.
In the case of `CC(=O)Nc1cc2ncccc2cc1/C=C/C(=O)N1C2CCC1CN(Cc1ccc(F)cc1)C2`, the results for the IC50 in series [37] and in series [5] were 50 nM and 150 nM, respectively.
In turn, `CC(=O)Nc1cc(Cl)ccc1/C=C/C(=O)N1CCCN(Cc2ccc(F)cc2)C[C@H]1C` yielded an IC50 in series [5] of 1600 nM.
Regarding `CC(=O)Nc1cc2ccccc2cc1/C=C/C(=O)N1CCN(Cc2ccc(F)cc2)C[C@H]1C`, the IC50 worked out at 13 nM in series [36], 500 nM in series [37] and 80 nM in series [5].
Turning to `CC(=O)Nc1cc(Cl)ccc1/C=C/C(=O)N1CC2CCC(C1)N2Cc1ccc(F)cc1`, the midpoint of inhibition in series [5], the IC50, lay at 300 nM.
Consider `COc1cc(/C=C/C(=O)N2C3CCC2CN(Cc2ccc(F)cc2)C3)c(NC(C)=O)cc1Cl`, for which the results for the IC50 in series [37] and in series [5] were 4 nM and 7 nM, respectively. The same molecule showed a half-life in series [1] of 5.1 h. The bioavailability in series [2] was 83%. The molecule also gave a Cmax in series [3] of 80 nM. The same molecule registered an area under the curve (AUC) in [4] of 158 ng·h/mL.
In turn, `CC(=O)Nc1cc(Cl)ccc1/C=C/C(=O)N1C2CCC1CN(Cc1ccc(F)cc1)C2` registered an IC50 in [5] of 200 nM.
In series [5], `COc1cc2c(cc1Cl)NC(=O)NC2CC(=O)N1CCN(Cc2ccc(F)cc2)C[C@H]1C` (stereo partly drawn) showed an IC50 of 800 nM.
Same read-out and setting: for `CC(=O)Nc1cc(Cl)ccc1CCC(=O)N1CCN(Cc2ccc(F)cc2)C[C@H]1C` the value was 360 nM.
Molecule `C[C@@H]1CN(Cc2ccc(F)cc2)CCN1C(=O)COc1ccc(Cl)cc1NC(N)=O.Cl` [BX 471] showed a half-life in series [1] of 1.9 h. The bioavailability in [2] was 100%. This molecule returned a maximum concentration (Cmax) in [3] of 400 nM. The same molecule gave an exposure (AUC) in series [4] of 139 ng·h/mL.
